Results as given in ChEMBL document CHEMBL1671809, “Discovery of phosphoric acid mono-{2-[(E/Z)-4-(3,3-dimethyl-butyrylamino)-3,5-difluoro-benzoylimino]-thiazol-3-ylmethyl} ester (Lu AA47070): a phosphonooxymethylene prodrug of a potent and selective hA(2A) receptor antagonist” (J Med Chem, 2011).
In brackets after ≈: the same amount, converted by molar mass.

How the values were obtained:
Adenosine receptor A1 = target: T1, Adenosine receptor A1 (Homo sapiens, UniProt P30542); test: Displacement of [3H]-DPCPX from human adenosine A1 receptor expressed in CHO cells after 30 mins by scintillation counting; type: cell-based
T1 sequence (P30542 whole entry): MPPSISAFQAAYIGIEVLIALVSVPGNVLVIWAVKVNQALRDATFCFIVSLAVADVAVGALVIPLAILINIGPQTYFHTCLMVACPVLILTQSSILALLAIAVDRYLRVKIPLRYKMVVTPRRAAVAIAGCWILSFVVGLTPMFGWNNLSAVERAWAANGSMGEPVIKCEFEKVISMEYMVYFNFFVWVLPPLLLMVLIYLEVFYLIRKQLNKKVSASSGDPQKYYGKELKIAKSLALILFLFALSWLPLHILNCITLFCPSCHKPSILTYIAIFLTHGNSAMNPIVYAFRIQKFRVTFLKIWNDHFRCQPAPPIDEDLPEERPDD
In short: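 CHO-hA1 membranes at 10.8 μg protein/well, pretreated with adenosine deaminase (2 U/mL, 30 min, 37 C), were incubated with 1 nM [3H]-DPCPX in 50 mM Tris/HCl pH 7.4 for 30 min at 25 C across 10 compound concentrations. Filtration on PEI-soaked GF/B, scintillation counting. Nonspecific binding by CGS15943. Ki by Cheng-Prusoff. Means of ≥2 determinations.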

Cytochrome P450 1A2 = target: T2, Cytochrome P450 1A2 (Homo sapiens, UniProt P05177); test: Inhibition of recombinant CYP1A2 after 28 mins; type: ADME
T2 sequence (P05177 whole entry): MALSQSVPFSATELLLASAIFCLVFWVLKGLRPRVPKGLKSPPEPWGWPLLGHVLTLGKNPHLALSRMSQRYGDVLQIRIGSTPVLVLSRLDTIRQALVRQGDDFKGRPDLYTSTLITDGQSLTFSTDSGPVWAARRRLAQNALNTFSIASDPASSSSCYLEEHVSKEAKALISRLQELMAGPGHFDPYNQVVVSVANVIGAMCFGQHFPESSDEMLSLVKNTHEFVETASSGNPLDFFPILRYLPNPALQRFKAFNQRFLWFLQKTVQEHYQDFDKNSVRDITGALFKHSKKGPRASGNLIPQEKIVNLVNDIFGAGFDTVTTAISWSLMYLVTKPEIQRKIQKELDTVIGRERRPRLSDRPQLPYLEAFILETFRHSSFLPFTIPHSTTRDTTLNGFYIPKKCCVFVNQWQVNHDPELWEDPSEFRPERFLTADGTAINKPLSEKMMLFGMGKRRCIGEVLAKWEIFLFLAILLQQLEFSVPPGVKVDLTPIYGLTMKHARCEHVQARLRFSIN
In short: (§1)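 Recombinant CYP supersomes incubated in phosphate buffer with eight compound concentrations (40-0.02 μM) and fluorogenic substrates. CYP1A2: 7-ethoxy-3-cyanocoumarin 10 μM, 28 min. CYP2C19: same substrate 50 μM, 45 min. CYP2D6: AMMC 3 μM, 45 min. CYP3A4: resorufin benzyl ether 100 μM, 30 min. Fluorescent metabolite read; IC50 relative to uninhibited controls.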

Cytochrome P450 2C19 = Cytochrome P450 2C19 (Homo sapiens, UniProt P33261); test: Inhibition of recombinant CYP2C19 after 45 mins; type: ADME; in short: as §1
Cytochrome P450 2C19, sequence (P33261 whole entry): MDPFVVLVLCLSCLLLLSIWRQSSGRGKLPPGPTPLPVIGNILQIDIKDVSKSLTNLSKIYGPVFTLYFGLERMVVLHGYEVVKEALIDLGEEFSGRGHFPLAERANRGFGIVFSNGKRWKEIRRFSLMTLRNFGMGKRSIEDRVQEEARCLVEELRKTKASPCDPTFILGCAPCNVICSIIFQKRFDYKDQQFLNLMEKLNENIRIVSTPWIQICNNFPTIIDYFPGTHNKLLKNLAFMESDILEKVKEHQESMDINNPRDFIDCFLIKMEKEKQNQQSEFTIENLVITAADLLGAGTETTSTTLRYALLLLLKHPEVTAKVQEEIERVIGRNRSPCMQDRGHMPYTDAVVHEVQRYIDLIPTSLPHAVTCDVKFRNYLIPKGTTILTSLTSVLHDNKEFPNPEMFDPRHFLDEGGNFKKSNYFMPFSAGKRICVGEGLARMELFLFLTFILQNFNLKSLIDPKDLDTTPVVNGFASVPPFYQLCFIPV

Cytochrome P450 2D6 = Cytochrome P450 2D6 (Homo sapiens, UniProt P10635); test: Inhibition of recombinant CYP2D6 after 45 mins; type: ADME; in short: as §1
Cytochrome P450 2D6, sequence (P10635 whole entry): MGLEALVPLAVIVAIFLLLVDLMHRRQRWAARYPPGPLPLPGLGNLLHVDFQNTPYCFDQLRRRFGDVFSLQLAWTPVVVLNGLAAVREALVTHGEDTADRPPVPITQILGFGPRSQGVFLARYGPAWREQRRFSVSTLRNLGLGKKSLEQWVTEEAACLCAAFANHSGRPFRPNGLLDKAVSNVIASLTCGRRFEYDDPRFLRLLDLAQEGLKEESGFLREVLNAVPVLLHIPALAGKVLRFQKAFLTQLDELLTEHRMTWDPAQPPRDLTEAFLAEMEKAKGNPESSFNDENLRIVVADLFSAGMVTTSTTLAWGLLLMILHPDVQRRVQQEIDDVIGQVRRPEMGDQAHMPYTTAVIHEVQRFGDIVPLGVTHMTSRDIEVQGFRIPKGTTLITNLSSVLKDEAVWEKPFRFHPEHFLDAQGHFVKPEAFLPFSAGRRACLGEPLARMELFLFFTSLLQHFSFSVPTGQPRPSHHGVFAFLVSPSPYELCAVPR

Homo sapiens = species: Homo sapiens; test: Selectivity ratio of Ki for human adenosine A1 receptor to Ki for human adenosine A2A receptor
[1] = Intrinsic clearance in dog hepatocytes at 0.2 uM after 60 mins; type: ADME, cell-based, Canis lupus familiaris, Liver, Hepatocyte; conditions: 1 h
In short: (§2)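 Pooled cryopreserved hepatocytes: human (three donors), male Sprague-Dawley rat (two donors), male beagle dog (two donors). Cells at 10^6/mL in DMEM with 5 mM HEPES, 37 C, 15 min preincubation; compound at 0.2 μM. Samples at 0-60 min, depletion by LC-MS/MS. t1/2 scaled to CLint with 120 (human, rat) or 240 (dog) million cells/g liver. n = 1.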

Hepatocyte = test: Intrinsic clearance in human hepatocytes at 0.2 uM after 60 mins; type: ADME, cell-based, Liver; conditions: 1 h; in short: as §2
[2] = Apparent permeability from apical to basolateral side in human Caco2 cells at 1 uM after 21 to 28 days; type: ADME, cell-based; conditions: caco-2
In short: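 Caco-2 cells grown 21-28 days on permeable filters. A 2 mM DMSO stock was diluted into Hanks-HEPES pH 7.4. Dosing solution went into the apical (A-B) or basolateral (B-A) chamber, and the opposite chamber was sampled over 240 min with buffer replacement. Efflux ratio = Papp,B-A/Papp,A-B. Mean ± SD, n = 3.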

[3] = Protein binding in rat serum at 1 uM after 60 mins by LC/MS-MS; type: ADME, cell-free; conditions: read-out: PPB (converted)
[4] = Ratio of drug level whole brain to plasma in abcb1a-deficient mouse at 1 mg/kg, po after 50 mins
Rattus norvegicus = test: Cmax in Sprague-Dawley rat at 1 mg/kg, po; type: ADME, organism-based; set-up: dose 1 mg/kg, route oral; conditions: in vivo
In short: (§3)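 Awake Sprague-Dawley rats carrying a carotid catheter were dosed with 0.5 mg/kg iv or 1 mg/kg po in aqueous 25% cremophore, n = 3 per route. Ten 100 μL blood samples were collected automatically over 20 h. Plasma was assayed by HTLC-MS/MS. Parameters came from a two-compartment model with first-order absorption (po) and elimination.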

[5] = Plasma clearance in Sprague-Dawley rat at 0.5 mg/kg, iv and 1 mg/kg, po; type: ADME, organism-based; in short: as §3
[6] = Volume of distribution at steady state in Sprague-Dawley rat at 0.5 mg/kg, iv and 1 mg/kg, po; type: ADME, organism-based; conditions: in vivo, read-out: Vdss; in short: as §3
[7] = Terminal half life in Sprague-Dawley rat at 0.5 mg/kg, iv and 1 mg/kg, po; type: ADME, organism-based; conditions: in vivo; in short: as §3
Mus musculus [8] = test: Reversal of haloperidol-induced hypolocomotion in po dosed NMRI mouse administered 30 mins before haloperidol challenge measured for 20 mins; type: functional
In short: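 Male NMRI mice (n = 8/group) were given compound po in 25% cremophor/saline, then haloperidol 0.63 mg/kg sc 30 min later. After 15 min they went into photocell activity boxes, and locomotion was recorded for 20 min. ED50 by sigmoidal fit with top 100 and bottom 0.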

Mus musculus [9] = test: Displacement of [3H]SCH58261 from po dosed NMRI mouse striatum by liquid scintillation counting; type: functional
[10] = Aqueous solubility of the compound at pH 7.4; type: physicochemical; conditions: buffer
In short: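 About 5 mg solid was shaken overnight in 1 mL of 25 mM phosphate buffer, pH 7.4, after 3 min sonication; more solid was added if it all dissolved. The suspension was filtered through 0.22 μm PVDF and the solution measured by HPLC against a standard curve.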

Which Ki (Adenosine receptor A1) does the source give for CC(C)(C)CC(=O)Nc1c(F)cc(C(=O)Nc2nccs2)cc1F here?
The Ki was 0.41 µM.

What about the IC50 (Cytochrome P450 1A2) of the same molecule?
Its IC50 is > 40 µM.

What about the IC50 (Cytochrome P450 2C19) of the same molecule?
The IC50 was > 40 µM.

And the IC50 (Cytochrome P450 2D6)?
Its IC50 is > 40 µM.

What about the Ratio Ki (Homo sapiens) of the same molecule?
Its Ratio Ki is 69.

What about the CL [1] of the same molecule?
The CL was 346 mL/min.

What about the CL (Hepatocyte) of the same molecule?
Its CL is 600 mL/min.

What about the Papp A→B at 1 µM [2] of the same molecule?
Its Papp A→B at 1 µM is 88 ×10⁻⁶ cm/s.

And the fraction unbound at 1 h, 1 µM [3]?
Its fraction unbound at 1 h, 1 µM is 0.03.

What about the Kp at 50 min [4] of the same molecule?
Its Kp at 50 min is 0.8.

And the Cmax (Rattus norvegicus)?
The Cmax was 878 ng/mL.

What about the clearance [5] of the same molecule?
The clearance was 5 mL/min/kg.

What about the Vd [6] of the same molecule?
Its Vd is 1 L/kg.

And the half-life [7]?
Its half-life is 7.8 h.

What about the Activity (Mus musculus [8]) of the same molecule?
The Activity was “Dose-dependent effect”.

What about the ED50 (Mus musculus [8]) of the same molecule?
The ED50 was 0.5 mg/kg.

What about the Activity (Mus musculus [9]) of the same molecule?
Its Activity is “Dose-dependent effect”.

What about the ED50 (Mus musculus [9]) of the same molecule?
The ED50 was 1.1 mg/kg.

And the solubility [10]?
Its solubility is 1 µg/mL (≈ 2.83 µM).
